Data from ChEMBL document CHEMBL1138050, “Furan-2-ylmethylene thiazolidinediones as novel, potent, and selective inhibitors of phosphoinositide 3-kinase gamma” (J Med Chem, 2006).

How the values were obtained:
[1] = molecular target: RAC-beta serine/threonine-protein kinase (Homo sapiens) (UniProt P31751); test: Residual activity at human PKBbeta at 10 uM in presence of 10 uM ATP relative to control
Outline: (§1)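 Single-concentration counter-screen across a panel of 80 Ser/Thr and Tyr protein kinases. Compound was tested at 10 µM with ATP at 10 µM. Activity remaining in each kinase is expressed relative to control.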

[2] = molecular target: BDNF/NT-3 growth factors receptor (Homo sapiens) (UniProt Q16620); test: Residual activity at human TrkB at 10 uM in presence of 10 uM ATP relative to control; outline: as §1
[3] = molecular target: Tyrosine-protein kinase Fes/Fps (Homo sapiens) (UniProt P07332); test: Residual activity at human Fes at 10 uM in presence of 10 uM ATP relative to control
Outline: (§2)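 Panel of Ser/Thr and Tyr protein kinases, each tested with 10 µM compound in the presence of 10 µM ATP; activity expressed relative to control.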

[4] = molecular target: Mitogen-activated protein kinase 9 (Homo sapiens) (UniProt P45984); test: Residual activity at human JNK2-alpha-2 at 10 uM in presence of 10 uM ATP relative to control; outline: as §1
Chain of Mitogen-activated protein kinase 9 (Homo sapiens) (P45984 whole entry, looked up): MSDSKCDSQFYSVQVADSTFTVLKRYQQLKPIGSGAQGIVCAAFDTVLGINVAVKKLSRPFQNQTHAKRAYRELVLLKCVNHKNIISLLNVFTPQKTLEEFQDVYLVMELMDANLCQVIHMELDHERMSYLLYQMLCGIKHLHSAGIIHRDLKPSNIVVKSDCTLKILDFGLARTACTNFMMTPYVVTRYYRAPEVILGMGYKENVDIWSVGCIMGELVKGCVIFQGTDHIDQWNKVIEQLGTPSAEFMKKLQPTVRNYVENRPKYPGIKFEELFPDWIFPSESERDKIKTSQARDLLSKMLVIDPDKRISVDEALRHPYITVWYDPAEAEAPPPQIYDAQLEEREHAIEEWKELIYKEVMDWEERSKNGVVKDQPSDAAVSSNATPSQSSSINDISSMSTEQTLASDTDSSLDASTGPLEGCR

[5] = molecular target: Mitogen-activated protein kinase 10 (Homo sapiens) (UniProt P53779); test: Residual activity at human JNK3 at 10 uM in presence of 10 uM ATP relative to control; outline: as §1
Chain of Mitogen-activated protein kinase 10 (Homo sapiens) (P53779 whole entry): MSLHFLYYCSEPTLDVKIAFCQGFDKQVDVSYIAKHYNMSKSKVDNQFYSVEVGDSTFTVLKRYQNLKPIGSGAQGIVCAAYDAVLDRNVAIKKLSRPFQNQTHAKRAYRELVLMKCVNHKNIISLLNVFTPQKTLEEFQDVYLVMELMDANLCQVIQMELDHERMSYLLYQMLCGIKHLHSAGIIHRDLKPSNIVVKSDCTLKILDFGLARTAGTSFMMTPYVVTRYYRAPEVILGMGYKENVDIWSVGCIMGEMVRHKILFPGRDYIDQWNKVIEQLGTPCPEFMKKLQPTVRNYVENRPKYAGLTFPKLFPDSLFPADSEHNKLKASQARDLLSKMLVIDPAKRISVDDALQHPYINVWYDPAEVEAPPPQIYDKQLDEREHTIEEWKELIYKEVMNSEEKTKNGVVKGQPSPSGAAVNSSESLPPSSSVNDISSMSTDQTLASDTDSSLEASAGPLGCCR

[6] = molecular target: RAC-alpha serine/threonine-protein kinase (Homo sapiens) (UniProt P31749); test: Residual activity at human PKBalpha at 10 uM in presence of 10 uM ATP relative to control; outline: as §1
Chain of RAC-alpha serine/threonine-protein kinase (Homo sapiens) (P31749 whole entry): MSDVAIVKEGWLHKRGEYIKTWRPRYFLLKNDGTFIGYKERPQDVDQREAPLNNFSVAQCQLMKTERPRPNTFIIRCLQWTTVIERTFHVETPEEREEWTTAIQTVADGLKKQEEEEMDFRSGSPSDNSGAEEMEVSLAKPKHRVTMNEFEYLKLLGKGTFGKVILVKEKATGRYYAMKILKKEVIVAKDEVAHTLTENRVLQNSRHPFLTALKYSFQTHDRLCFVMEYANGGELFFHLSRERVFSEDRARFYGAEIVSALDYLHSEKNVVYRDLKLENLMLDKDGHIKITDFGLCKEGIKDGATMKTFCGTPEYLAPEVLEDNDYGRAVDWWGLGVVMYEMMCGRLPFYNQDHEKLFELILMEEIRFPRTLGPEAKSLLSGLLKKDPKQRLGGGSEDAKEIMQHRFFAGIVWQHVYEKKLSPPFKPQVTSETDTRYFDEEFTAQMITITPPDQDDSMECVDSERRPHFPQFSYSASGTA

[7] = molecular target: CDK6/cyclin D3 (Homo sapiens) (UniProt P30281+Q00534); test: Residual activity at human CDK6/CyclinD3 at 10 uM in presence of 10 uM ATP relative to control; format: protein-complex assay; outline: as §2
[8] = molecular target: Tyrosine-protein kinase receptor UFO (Homo sapiens) (UniProt P30530); test: Residual activity at human Axl at 10 uM in presence of 10 uM ATP relative to control; outline: as §2
Chain of Tyrosine-protein kinase receptor UFO (Homo sapiens) (P30530 whole entry): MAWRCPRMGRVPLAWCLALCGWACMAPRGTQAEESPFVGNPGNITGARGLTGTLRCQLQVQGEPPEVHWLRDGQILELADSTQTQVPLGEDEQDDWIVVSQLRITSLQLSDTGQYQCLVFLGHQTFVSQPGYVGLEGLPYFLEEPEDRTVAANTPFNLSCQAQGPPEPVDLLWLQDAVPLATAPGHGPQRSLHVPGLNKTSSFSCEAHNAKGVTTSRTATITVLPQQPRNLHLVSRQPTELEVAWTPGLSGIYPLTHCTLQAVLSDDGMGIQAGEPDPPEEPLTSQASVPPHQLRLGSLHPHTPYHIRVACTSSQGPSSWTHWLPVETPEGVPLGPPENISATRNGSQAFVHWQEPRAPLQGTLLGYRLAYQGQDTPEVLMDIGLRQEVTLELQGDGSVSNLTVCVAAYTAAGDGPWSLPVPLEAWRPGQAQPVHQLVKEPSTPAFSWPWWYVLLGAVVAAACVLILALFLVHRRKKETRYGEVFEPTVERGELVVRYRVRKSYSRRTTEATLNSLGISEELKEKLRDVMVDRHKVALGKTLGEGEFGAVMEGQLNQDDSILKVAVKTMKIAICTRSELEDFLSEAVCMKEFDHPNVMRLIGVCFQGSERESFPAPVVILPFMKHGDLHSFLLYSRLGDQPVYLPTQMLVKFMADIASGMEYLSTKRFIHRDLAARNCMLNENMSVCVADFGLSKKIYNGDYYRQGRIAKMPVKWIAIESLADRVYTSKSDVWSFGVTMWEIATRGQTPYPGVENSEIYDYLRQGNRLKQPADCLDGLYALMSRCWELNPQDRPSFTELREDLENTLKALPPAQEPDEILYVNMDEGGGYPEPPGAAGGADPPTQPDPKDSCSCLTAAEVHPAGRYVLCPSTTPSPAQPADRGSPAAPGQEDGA

[9] = molecular target: Tyrosine-protein kinase ABL2 (Mus musculus) (UniProt Q4JIM5); test: Residual activity at mouse Arg at 10 uM in presence of 10 uM ATP relative to control; outline: as §1
[10] = molecular target: cAMP-dependent protein kinase (PKA) (Homo sapiens) (UniProt P22694+P17612+P22612); test: Residual activity at human PKA at 10 uM in presence of 10 uM ATP relative to control; format: protein assay; outline: as §1
[11] = molecular target: Serine/threonine-protein kinase D2 (Homo sapiens) (UniProt Q9BZL6); test: Residual activity at human PKD2 at 10 uM in presence of 10 uM ATP relative to control; outline: as §1
[12] = molecular target: Protein kinase C alpha type (Homo sapiens) (UniProt P17252); test: Residual activity at human PKCalpha at 10 uM in presence of 10 uM ATP relative to control; outline: as §1
[13] = molecular target: Tyrosine-protein kinase CSK (Homo sapiens) (UniProt P41240); test: Residual activity at human CSK at 10 uM in presence of 10 uM ATP relative to control; outline: as §2
Chain of Tyrosine-protein kinase CSK (Homo sapiens) (P41240 2-450 limits assumed): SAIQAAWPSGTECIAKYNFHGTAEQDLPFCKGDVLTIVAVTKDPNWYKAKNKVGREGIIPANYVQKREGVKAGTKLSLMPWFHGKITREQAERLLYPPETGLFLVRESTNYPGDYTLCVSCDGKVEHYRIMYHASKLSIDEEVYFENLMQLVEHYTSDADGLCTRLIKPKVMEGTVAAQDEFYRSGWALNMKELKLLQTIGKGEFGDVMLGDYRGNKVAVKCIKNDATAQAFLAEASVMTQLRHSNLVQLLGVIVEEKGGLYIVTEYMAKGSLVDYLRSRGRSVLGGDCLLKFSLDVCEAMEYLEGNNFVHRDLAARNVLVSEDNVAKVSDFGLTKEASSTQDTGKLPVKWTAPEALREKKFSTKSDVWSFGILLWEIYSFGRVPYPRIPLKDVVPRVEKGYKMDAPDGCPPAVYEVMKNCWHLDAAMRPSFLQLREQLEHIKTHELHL

[14] = test system: Mus musculus; test: Reduction of neutrophil recruitment in mouse at 10 mg/kg, po; format: functional; parameters: scale not given: the % may be the effect or the level left
Outline: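 Thioglycollate-induced peritonitis in mice. Compound given orally at 10 mg/kg; peritoneal neutrophil recruitment measured 4 h after thioglycollate injection, reported as percent reduction.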

[15] = molecular target: Calcium/calmodulin-dependent protein kinase type IV (Homo sapiens) (UniProt Q16566); test: Residual activity at human CaMK4 at 10 uM in presence of 10 uM ATP relative to control; outline: as §2
[16] = molecular target: Protein kinase C epsilon type (Homo sapiens) (UniProt Q02156); test: Residual activity at human PKCepsilon at 10 uM in presence of 10 uM ATP relative to control; outline: as §1
[17] = Metabolism in rat microsome after 1 hr; format: ADME; settings: microsomes, read-out: Activity
[18] = species: Rattus norvegicus; test: Residual activity at rat AMPK at 10 uM in presence of 10 uM ATP relative to control; outline: as §1
[19] = Dissociation constant, pKa of the compound; format: physicochemical
Outline: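 UV-metric titration under argon at 25 ± 0.5 °C. 10 mM DMSO stock diluted into 0.15 M KCl containing 60, 50, 40 or 30 wt% MeOH, with 0.25 mM KH2PO4. Brought to pH 11.0 with 0.5 M KOH, then titrated with 0.5 M HCl to pH 4, at most 0.15 pH unit per step. UV 200-500 nm recorded after each addition; Yasuda-Shedlovsky extrapolation to zero cosolvent.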

[20] = molecular target: Mitogen-activated protein kinase 14 (Homo sapiens) (UniProt Q16539); test: Residual activity at human SAPK2a at 10 uM in presence of 10 uM ATP relative to control; outline: as §1
[21] = molecular target: Insulin-like growth factor 1 receptor (Homo sapiens) (UniProt P08069); test: Residual activity at human IGF1R at 10 uM in presence of 10 uM ATP relative to control; outline: as §2
[22] = molecular target: Platelet-derived growth factor receptor beta (Homo sapiens) (UniProt P09619); test: Residual activity at human PDGFRbeta at 10 uM in presence of 10 uM ATP relative to control; outline: as §1
[23] = molecular target: Tyrosine-protein kinase Blk (Mus musculus) (UniProt P16277); test: Residual activity at mouse Blk at 10 uM in presence of 10 uM ATP relative to control; outline: as §1
[24] = molecular target: Protein kinase C gamma type (Homo sapiens) (UniProt P05129); test: Residual activity at human PKCgamma at 10 uM in presence of 10 uM ATP relative to control; outline: as §1
[25] = molecular target: Rho-associated protein kinase 2 (Homo sapiens) (UniProt O75116); test: Residual activity at human ROCK2 at 10 uM in presence of 10 uM ATP relative to control; outline: as §1
[26] = molecular target: CDK3/cyclin E (Homo sapiens) (UniProt P24864+O96020+Q00526); test: Residual activity at human CDK3/CyclinE at 10 uM in presence of 10 uM ATP relative to control; format: protein-complex assay; outline: as §2
Chain of CDK3/cyclin E (Homo sapiens) (O96020 whole entry, looked up): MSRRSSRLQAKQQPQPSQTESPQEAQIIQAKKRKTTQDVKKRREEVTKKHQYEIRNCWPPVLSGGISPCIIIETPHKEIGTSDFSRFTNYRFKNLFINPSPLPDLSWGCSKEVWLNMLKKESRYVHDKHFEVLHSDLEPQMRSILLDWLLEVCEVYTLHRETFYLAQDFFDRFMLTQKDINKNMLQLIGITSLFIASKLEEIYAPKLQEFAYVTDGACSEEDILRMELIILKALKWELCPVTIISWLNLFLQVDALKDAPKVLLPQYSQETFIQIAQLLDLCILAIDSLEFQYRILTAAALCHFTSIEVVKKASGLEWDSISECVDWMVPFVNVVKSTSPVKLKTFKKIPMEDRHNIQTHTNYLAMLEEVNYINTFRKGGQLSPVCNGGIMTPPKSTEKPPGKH
Chain of CDK3/cyclin E (Homo sapiens) (P24864 whole entry, looked up): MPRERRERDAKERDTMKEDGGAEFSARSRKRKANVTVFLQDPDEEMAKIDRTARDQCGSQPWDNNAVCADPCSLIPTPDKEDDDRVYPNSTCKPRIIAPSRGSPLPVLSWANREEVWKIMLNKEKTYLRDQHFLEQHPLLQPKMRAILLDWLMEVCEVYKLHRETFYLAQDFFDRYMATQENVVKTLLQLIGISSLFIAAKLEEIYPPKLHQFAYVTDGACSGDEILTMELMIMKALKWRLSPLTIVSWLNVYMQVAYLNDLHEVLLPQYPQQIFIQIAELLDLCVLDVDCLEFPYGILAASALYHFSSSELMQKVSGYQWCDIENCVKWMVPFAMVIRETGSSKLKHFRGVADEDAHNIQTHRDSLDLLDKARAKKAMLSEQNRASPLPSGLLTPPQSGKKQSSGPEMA
Chain of CDK3/cyclin E (Homo sapiens) (Q00526 whole entry, looked up): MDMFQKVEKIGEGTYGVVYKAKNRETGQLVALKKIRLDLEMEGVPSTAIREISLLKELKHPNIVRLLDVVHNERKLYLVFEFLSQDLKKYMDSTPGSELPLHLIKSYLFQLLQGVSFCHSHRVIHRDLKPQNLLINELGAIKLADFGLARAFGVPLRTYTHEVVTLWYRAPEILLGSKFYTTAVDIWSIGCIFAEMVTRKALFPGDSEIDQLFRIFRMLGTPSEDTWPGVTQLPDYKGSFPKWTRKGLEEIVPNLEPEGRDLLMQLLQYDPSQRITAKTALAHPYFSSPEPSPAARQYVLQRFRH

[27] = molecular target: RAC-gamma serine/threonine-protein kinase (Homo sapiens) (UniProt Q9Y243); test: Residual activity at human PKBgamma at 10 uM in presence of 10 uM ATP relative to control; outline: as §1
Chain of RAC-gamma serine/threonine-protein kinase (Homo sapiens) (Q9Y243 whole entry): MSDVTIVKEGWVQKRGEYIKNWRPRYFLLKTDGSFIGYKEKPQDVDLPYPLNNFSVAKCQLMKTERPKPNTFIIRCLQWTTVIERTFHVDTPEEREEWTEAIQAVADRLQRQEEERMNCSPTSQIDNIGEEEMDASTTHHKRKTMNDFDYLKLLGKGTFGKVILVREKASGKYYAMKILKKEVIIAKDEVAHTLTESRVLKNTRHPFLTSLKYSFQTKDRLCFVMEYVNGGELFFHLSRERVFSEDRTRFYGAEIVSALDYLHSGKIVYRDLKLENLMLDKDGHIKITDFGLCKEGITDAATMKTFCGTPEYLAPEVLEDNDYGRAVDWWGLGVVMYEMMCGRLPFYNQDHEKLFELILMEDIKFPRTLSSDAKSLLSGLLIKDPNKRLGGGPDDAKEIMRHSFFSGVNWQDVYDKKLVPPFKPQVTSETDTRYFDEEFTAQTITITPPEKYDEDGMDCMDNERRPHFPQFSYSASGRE

O=C1NC(=O)/C(=C/c2ccc(-c3ccc(F)cc3O)o2)S1
Activity [1]: 103% | Activity [2]: 98% | Activity [3]: 90% | Activity [4]: 97% | Activity [5]: 86% | Activity [6]: 97% | Activity [7]: 89% | Activity [8]: 74% | Activity [9]: 85% | Activity [10]: 89% | Activity [11]: 91% | Activity [12]: 98% | Activity [13]: 103% | Activity [14]: 35% | Activity [15]: 111% | Activity [16]: 93% | metabolised at 1 h [17]: 16% | Activity [18]: 90% | pKa [19]: 8.4 | Activity [20]: 84% | Activity [21]: 96% | Activity [22]: 96% | Activity [23]: 70% | Activity [24]: 107% | Activity [25]: 90% | Activity [26]: 117% | Activity [27]: 96%
